Key:
[1] = biological target: T1, Mu-type opioid receptor (Homo sapiens, UniProt P35372); test: Displacement of [3H]DPN from recombinant human mu opioid receptor expressed in CHOK1 cell membranes
Method in brief: (§1)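 Competition binding with the radioligand [3H]-DPN on membranes from CHO-K1 cells stably transfected with human recombinant μ or δ opioid receptor or guinea pig κ opioid receptor. Affinity is reported as pKi.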

[2] = biological target: Delta-type opioid receptor (Homo sapiens, UniProt P41143); test: Displacement of [3H]DPN from recombinant human delta opioid receptor expressed in CHOK1 cell membranes; method in brief: as §1
Chain of Delta-type opioid receptor (P41143 whole entry): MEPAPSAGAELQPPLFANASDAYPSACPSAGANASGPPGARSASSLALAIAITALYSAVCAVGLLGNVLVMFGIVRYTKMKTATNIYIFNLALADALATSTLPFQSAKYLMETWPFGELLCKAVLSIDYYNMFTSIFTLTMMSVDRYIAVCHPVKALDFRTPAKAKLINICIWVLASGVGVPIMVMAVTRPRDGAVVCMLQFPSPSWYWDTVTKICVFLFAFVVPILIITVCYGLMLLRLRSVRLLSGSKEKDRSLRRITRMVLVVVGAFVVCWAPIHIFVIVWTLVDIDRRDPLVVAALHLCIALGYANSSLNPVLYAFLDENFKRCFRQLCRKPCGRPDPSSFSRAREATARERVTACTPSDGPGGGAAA

[3] = biological target: Kappa-type opioid receptor (Cavia porcellus, UniProt P41144); test: Displacement of [3H]DPN from guinea pig kappa opioid receptor expressed in CHOK1 cell membranes; method in brief: as §1
Chain of Kappa-type opioid receptor (P41144 whole entry): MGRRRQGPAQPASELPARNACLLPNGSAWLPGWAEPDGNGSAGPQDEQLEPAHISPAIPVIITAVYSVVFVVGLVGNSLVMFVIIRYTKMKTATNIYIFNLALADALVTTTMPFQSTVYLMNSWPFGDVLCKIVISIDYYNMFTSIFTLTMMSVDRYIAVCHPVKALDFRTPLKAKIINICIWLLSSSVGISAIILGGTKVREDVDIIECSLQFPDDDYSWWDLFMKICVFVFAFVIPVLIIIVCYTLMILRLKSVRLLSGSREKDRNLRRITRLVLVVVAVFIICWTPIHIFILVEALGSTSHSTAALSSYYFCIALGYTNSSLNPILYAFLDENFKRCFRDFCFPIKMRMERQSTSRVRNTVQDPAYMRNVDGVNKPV

[4] = tested on: Liver; test: (§2) Half life in dog liver microsomes; format: ADME, Canis lupus familiaris, microsome; conditions: microsomes
[5] = biological target: T1, Mu-type opioid receptor; test: Intrinsic activity at recombinant human mu opioid receptor expressed in CHOK1 cells by [35S]GTPgammaS binding assay relative to DAMGO; format: functional, cell-based
Method in brief: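 Membranes from CHO-K1 cells stably transfected with human recombinant μ-opioid receptor; agonist activity measured as [35S]-GTPγS binding. Maximum compound-evoked response minus basal, expressed as percentage of the maximum response evoked by DAMGO.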

[6] = tested on: Liver; test: Half life in human liver microsomes; format: ADME, microsome; conditions: microsomes
[7] = Half life in rat liver microsomes; format: ADME, microsome; conditions: liver microsomes
[8] = as §2; format: ADME, Canis lupus familiaris, microsome; conditions: liver microsomes

T1 sequence (P35372 whole entry): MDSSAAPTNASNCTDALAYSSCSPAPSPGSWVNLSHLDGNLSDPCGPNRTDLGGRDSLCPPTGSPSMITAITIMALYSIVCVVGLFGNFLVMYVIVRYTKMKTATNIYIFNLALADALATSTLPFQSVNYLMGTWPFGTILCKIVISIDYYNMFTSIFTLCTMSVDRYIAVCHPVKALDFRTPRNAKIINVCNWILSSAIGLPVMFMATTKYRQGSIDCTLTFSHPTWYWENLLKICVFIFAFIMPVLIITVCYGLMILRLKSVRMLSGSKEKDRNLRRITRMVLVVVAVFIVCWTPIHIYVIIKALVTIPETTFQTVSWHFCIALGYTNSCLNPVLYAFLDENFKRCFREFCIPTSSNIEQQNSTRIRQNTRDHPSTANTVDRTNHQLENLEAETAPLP

Row | SMILES | Ki [1] [nM] | Ki [2] [nM] | Ki [3] [nM] | Intrinsic activity [5] [%] | other results
1 | NC(=O)c1cccc(C2C[C@H]3CC[C@H](C2)N3CCCOc2ccccc2)c1 (some centres not stated) [listing 1 of 2 here] | 6.31 | 100 | 31.6 | – | t1/2 [4]: 6 min
2 | CCCCCCCN1[C@@H]2CC[C@@H]1CC(c1cccc(C(N)=O)c1)C2 (some centres not stated) | – | – | – | 38 | –
3 | NC(=O)c1cccc(C2C[C@H]3CC[C@H](C2)N3CCCOc2ccccc2)c1 (some centres not stated) [listing 2 of 2 here] | – | – | – | 95 | –
4 | Oc1cccc(C2CC3CCC(C2)N3CCCc2ccccc2)c1 (mixture of isomers) | 0.158 | 1.26 | – | 22 | –
5 | CCCCCCCN1[C@@H]2CC[C@@H]1CC(c1cccc(C(N)=O)c1)C2 (relative stereo) | – | – | – | 28 | –
6 | NC(=O)c1cccc(C2C[C@H]3CC[C@H](C2)N3CC(O)Cc2ccccc2)c1 (relative stereo) | – | – | – | 3 | –
7 | NC(=O)c1cccc(C2C[C@H]3CC[C@H](C2)N3CCCOc2ccccc2)c1 (relative stereo) | – | – | – | 0 | –
8 | Oc1cccc(C2C[C@H]3CC[C@H](C2)N3CCCc2ccccc2)c1 (relative stereo; 12a) | – | – | – | 22 | –
9 | Oc1cccc(C2C[C@H]3CC[C@H](C2)N3CCCc2ccccc2)c1 (relative stereo; 12b) [listing 1 of 2 here] | 5.01 | 63.1 | 7.94 | – | t1/2 [6]: 27 min
10 | Oc1cccc(C2C[C@H]3CC[C@H](C2)N3CCCc2ccccc2)c1 (relative stereo; 12b) [listing 2 of 2 here] | – | – | – | 64 | –
11 | CCCCCCCN1[C@@H]2CC[C@@H]1CC(c1cccc(O)c1)C2 (relative stereo; 17a) [listing 1 of 2 here] | 0.251 | 2.51 | 0.251 | – | half-life [7]: 3 min; t1/2 [4]: 2 min; t1/2 [6]: 10 min
12 | CCCCCCCN1[C@@H]2CC[C@@H]1CC(c1cccc(O)c1)C2 (relative stereo; 17a) [listing 2 of 2 here] | – | – | – | 26 | –
13 | CCCCCCCN1[C@@H]2CC[C@@H]1CC(c1cccc(O)c1)C2 (relative stereo; 17b) | – | – | – | 62 | –
14 | Oc1cccc(C2C[C@H]3CC[C@H](C2)N3Cc2c(F)cccc2F)c1 (relative stereo; 18a) [listing 1 of 2 here] | 15.8 | 158 | 5.01 | – | half-life [7]: 2 min; half-life [8]: 20 min; t1/2 [6]: 29 min
15 | Oc1cccc(C2C[C@H]3CC[C@H](C2)N3Cc2c(F)cccc2F)c1 (relative stereo; 18a) [listing 2 of 2 here] | – | – | – | 36 | –
16 | Oc1cccc(C2C[C@H]3CC[C@H](C2)N3Cc2c(F)cccc2F)c1 (relative stereo; 18b) [listing 1 of 2 here] | 631 | 2510 | 126 | – | t1/2 [4]: 13 min; t1/2 [6]: 75 min
17 | Oc1cccc(C2C[C@H]3CC[C@H](C2)N3Cc2c(F)cccc2F)c1 (relative stereo; 18b) [listing 2 of 2 here] | – | – | – | 48 | –
18 | Oc1cccc(C2C[C@H]3CC[C@H](C2)N3CCCOc2ccccc2)c1 (relative stereo; 19a) | – | – | – | 9 | –
19 | Oc1cccc(C2C[C@H]3CC[C@H](C2)N3CCCOc2ccccc2)c1 (relative stereo; 19b) [listing 1 of 2 here] | 3.16 | 63.1 | 20 | – | t1/2 [4]: 2 min; t1/2 [6]: 20 min
20 | Oc1cccc(C2C[C@H]3CC[C@H](C2)N3CCCOc2ccccc2)c1 (relative stereo; 19b) [listing 2 of 2 here] | – | – | – | 85 | –
21 | CC(C)(C)c1ccc(CN2[C@@H]3CC[C@@H]2CC(c2cccc(O)c2)C3)cc1 (relative stereo; 20a) | – | – | – | 100 | –
22 | CC(C)(C)c1ccc(CN2[C@@H]3CC[C@@H]2CC(c2cccc(O)c2)C3)cc1 (relative stereo; 20b) | 2 | 31.6 | 3.16 | – | t1/2 [4]: 7 min; t1/2 [6]: 67 min
